{"source": "ChEMBL document CHEMBL1649304", "about": "“Efficacy of posaconazole as treatment and prophylaxis against Fusarium solani” (Antimicrob Agents Chemother, 2010)", "key": {"Fusarium solani [1]": {"test_system": "Fusarium solani", "assay": "Antifungal activity against inoculum range 6.5 x 10^5 to 6.8 x 10^5 conidia/animal Fusarium solani infected in ICR mouse assessed as bacterial count in kidney tissue at 6.25 mg/kg, po BID treated after 12 hrs of inoculation", "type": "functional", "procedure,_shortened": "(§1)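 Outbred ICR mice were made neutropenic with 5-fluorouracil 150 mg/kg i.v. 1 day before i.v. infection with F. solani isolate 95-2478 conidia (0.2 ml). Posaconazole oral suspension was given by gavage BID from 12 h after inoculation until day 9. Kidneys from moribund animals were homogenized and plated on potato dextrose agar, and CFU/g was counted after 48 h. Group medians were compared with untreated controls by Mann-Whitney.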"}, "Fusarium solani [2]": {"test_system": "Fusarium solani", "assay": "Antifungal activity against inoculum range 6.5 x 10^5 to 6.8 x 10^5 conidia/animal Fusarium solani infected in ICR mouse assessed as bacterial count in kidney tissue at 12.5 mg/kg, po BID treated after 12 hrs of inoculation", "type": "functional", "procedure,_shortened": "as §1"}, "Fusarium solani [3]": {"test_system": "Fusarium solani", "assay": "Antifungal activity against inoculum range 6.5 x 10^5 to 6.8 x 10^5 conidia/animal Fusarium solani infected in ICR mouse assessed as bacterial count in kidney tissue at 25 mg/kg, po BID treated after 12 hrs of inoculation", "type": "functional", "procedure,_shortened": "as §1"}, "Fusarium solani [4]": {"test_system": "Fusarium solani", "assay": "Antifungal activity against inoculum range 6.5 x 10^5 to 6.8 x 10^5 conidia/animal Fusarium solani infected in ICR mouse assessed as bacterial count in kidney tissue at 50 mg/kg, po BID treated after 12 hrs of inoculation", "type": "functional", "procedure,_shortened": "as §1"}, "Fusarium solani [5]": {"test_system": "Fusarium solani", "assay": "Antifungal activity against inoculum range 7.7 x 10^4 to 7.8 x 10^4 conidia/animal Fusarium solani infected in ICR mouse assessed as bacterial count in kidney tissue at 6.25 mg/kg, po BID treated after 12 hrs of inoculation", "type": "functional", "procedure,_shortened": "as §1"}, "Fusarium solani [6]": {"test_system": "Fusarium solani", "assay": "Antifungal activity against inoculum range 7.7 x 10^4 to 7.8 x 10^4 conidia/animal Fusarium solani infected in ICR mouse assessed as bacterial count in kidney tissue at 12.5 mg/kg, po BID treated after 12 hrs of inoculation", "type": "functional", "procedure,_shortened": "as §1"}, "Fusarium solani [7]": {"test_system": "Fusarium solani", "assay": "Antifungal activity against inoculum range 7.7 x 10^4 to 7.8 x 10^4 conidia/animal Fusarium solani infected in ICR mouse assessed as bacterial count in kidney tissue at 25 mg/kg, po BID treated after 12 hrs of inoculation", "type": "functional", "procedure,_shortened": "as §1"}, "Fusarium solani [8]": {"test_system": "Fusarium solani", "assay": "Antifungal activity against inoculum range 7.7 x 10^4 to 7.8 x 10^4 conidia/animal Fusarium solani infected in ICR mouse assessed as bacterial count in kidney tissue at 50 mg/kg, po BID treated after 12 hrs of inoculation", "type": "functional", "procedure,_shortened": "as §1"}, "Fusarium solani [9]": {"test_system": "Fusarium solani", "assay": "Antifungal activity against mid- inoculum 6.5 x 10^5 conidia/ml Fusarium solani infected in ICR mouse assessed as rate of survival at 6.25 mg/kg, po BID treated 2 days prior of infection", "type": "functional, organism-based", "parameters": "dose 6.25 mg/kg", "procedure,_shortened": "(§2)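 Dosing began 2 days before i.v. F. solani 95-2478 challenge in ICR mice made neutropenic with 5-fluorouracil (150 mg/kg i.v., day −1). Posaconazole oral suspension was gavaged BID through day 9, with observation off drug until day 15, n ≥10 per regimen. Moribund animals were euthanized and scored dead the next day. Kaplan-Meier median survival was compared with untreated controls.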"}, "Fusarium solani [10]": {"test_system": "Fusarium solani", "assay": "Antifungal activity against mid- inoculum 6.5 x 10^5 conidia/ml Fusarium solani infected in ICR mouse assessed as rate of survival at 12.5 mg/kg, po BID treated 2 days prior of infection", "type": "functional, organism-based", "parameters": "dose 12.5 mg/kg", "procedure,_shortened": "as §2"}, "Fusarium solani [11]": {"test_system": "Fusarium solani", "assay": "Antifungal activity against mid- inoculum 6.5 x 10^5 conidia/ml Fusarium solani infected in ICR mouse assessed as rate of survival at 25 mg/kg, po BID treated 2 days prior of infection", "type": "functional, organism-based", "parameters": "dose 25 mg/kg", "procedure,_shortened": "as §2"}, "Fusarium solani [12]": {"test_system": "Fusarium solani", "assay": "Antifungal activity against mid- inoculum 6.5 x 10^5 conidia/ml Fusarium solani infected in ICR mouse assessed as rate of survival at 50 mg/kg, po BID treated 2 days prior of infection", "type": "functional, organism-based", "parameters": "dose 50 mg/kg", "procedure,_shortened": "as §2"}, "Fusarium solani [13]": {"test_system": "Fusarium solani", "assay": "Antifungal activity against low - inoculum 7.5 x 10^4 conidia/ml Fusarium solani infected in ICR mouse assessed as rate of survival at 6.25 mg/kg, po BID treated 2 days prior of infection", "type": "functional, organism-based", "parameters": "dose 6.25 mg/kg", "procedure,_shortened": "as §2"}, "Fusarium solani [14]": {"test_system": "Fusarium solani", "assay": "Antifungal activity against low - inoculum 7.5 x 10^4 conidia/ml Fusarium solani infected in ICR mouse assessed as rate of survival at 12.5 mg/kg, po BID treated 2 days prior of infection", "type": "functional, organism-based", "parameters": "dose 12.5 mg/kg", "procedure,_shortened": "as §2"}, "Fusarium solani [15]": {"test_system": "Fusarium solani", "assay": "Antifungal activity against low - inoculum 7.5 x 10^4 conidia/ml Fusarium solani infected in ICR mouse assessed as rate of survival at 25 mg/kg, po BID treated 2 days prior of infection", "type": "functional, organism-based", "parameters": "dose 25 mg/kg", "procedure,_shortened": "as §2"}, "Fusarium solani [16]": {"test_system": "Fusarium solani", "assay": "Antifungal activity against low - inoculum 7.5 x 10^4 conidia/ml Fusarium solani infected in ICR mouse assessed as rate of survival at 50 mg/kg, po BID treated 2 days prior of infection", "type": "functional, organism-based", "parameters": "dose 50 mg/kg", "procedure,_shortened": "as §2"}, "Fusarium solani [17]": {"test_system": "Fusarium solani", "assay": "Antifungal activity against mid- inoculum 6.5 x 10^5 conidia/ml Fusarium solani infected in ICR mouse assessed as bacterial count in kidney tissue at 6.25 mg/kg, po BID treated 2 days prior of infection", "type": "functional", "procedure,_shortened": "(§3)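 Prophylaxis model: posaconazole oral suspension was given by gavage BID starting 2 days before i.v. conidial challenge and continued to day 9. ICR mice were made neutropenic with 5-fluorouracil 150 mg/kg i.v. 1 day pre-inoculation, with n ≥10 per regimen. Kidneys were homogenized and plated on potato dextrose agar, and CFU/g was read after 48 h. Results were compared with untreated controls by Mann-Whitney.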"}, "Fusarium solani [18]": {"test_system": "Fusarium solani", "assay": "Antifungal activity against mid- inoculum 6.5 x 10^5 conidia/ml Fusarium solani infected in ICR mouse assessed as bacterial count in kidney tissue at 12.5 mg/kg, po BID treated 2 days prior of infection", "type": "functional", "procedure,_shortened": "as §3"}, "Fusarium solani [19]": {"test_system": "Fusarium solani", "assay": "Antifungal activity against mid- inoculum 6.5 x 10^5 conidia/ml Fusarium solani infected in ICR mouse assessed as bacterial count in kidney tissue at 25 mg/kg, po BID treated 2 days prior of infection", "type": "functional", "procedure,_shortened": "as §3"}, "Fusarium solani [20]": {"test_system": "Fusarium solani", "assay": "Antifungal activity against mid- inoculum 6.5 x 10^5 conidia/ml Fusarium solani infected in ICR mouse assessed as bacterial count in kidney tissue at 50 mg/kg, po BID treated 2 days prior of infection", "type": "functional", "procedure,_shortened": "as §3"}, "Fusarium solani [21]": {"test_system": "Fusarium solani", "assay": "Antifungal activity against low - inoculum 7.5 x 10^4 conidia/ml Fusarium solani infected in ICR mouse assessed as bacterial count in kidney tissue at 6.25 mg/kg, po BID treated 2 days prior of infection", "type": "functional", "procedure,_shortened": "as §3"}, "Fusarium solani [22]": {"test_system": "Fusarium solani", "assay": "Antifungal activity against low - inoculum 7.5 x 10^4 conidia/ml Fusarium solani infected in ICR mouse assessed as bacterial count in kidney tissue at 12.5 mg/kg, po BID treated 2 days prior of infection", "type": "functional", "procedure,_shortened": "as §3"}, "Fusarium solani [23]": {"test_system": "Fusarium solani", "assay": "Antifungal activity against low - inoculum 7.5 x 10^4 conidia/ml Fusarium solani infected in ICR mouse assessed as bacterial count in kidney tissue at 25 mg/kg, po BID treated 2 days prior of infection", "type": "functional", "procedure,_shortened": "as §3"}, "Fusarium solani [24]": {"test_system": "Fusarium solani", "assay": "Antifungal activity against low - inoculum 7.5 x 10^4 conidia/ml Fusarium solani infected in ICR mouse assessed as bacterial count in kidney tissue at 50 mg/kg, po BID treated 2 days prior of infection", "type": "functional", "procedure,_shortened": "as §3"}, "Fusarium oxysporum": {"test_system": "Fusarium oxysporum", "assay": "Antifungal activity against Fusarium oxysporum isolate infected in ICR mouse", "type": "functional"}}, "note": "Activity calls are given as the source filed them. No cut-off for these calls is given here."}
{"smiles": "CC[C@@H]([C@H](C)O)n1ncn(-c2ccc(N3CCN(c4ccc(OC[C@@H]5CO[C@@](Cn6cncn6)(c6ccc(F)cc6F)C5)cc4)CC3)cc2)c1=O", "note": "[POSACONAZOLE]", "values": [{"measurement": "log10CFU/g", "setting": "Fusarium solani [1]", "value": 6}, {"measurement": "log10CFU/g", "setting": "Fusarium solani [2]", "value": 5.8}, {"measurement": "log10CFU/g", "setting": "Fusarium solani [3]", "value": 5.6}, {"measurement": "log10CFU/g", "setting": "Fusarium solani [4]", "value": 5.4}, {"measurement": "log10CFU/g", "setting": "Fusarium solani [5]", "value": 5}, {"measurement": "log10CFU/g", "setting": "Fusarium solani [6]", "value": 5.1}, {"measurement": "log10CFU/g", "setting": "Fusarium solani [7]", "value": 5}, {"measurement": "log10CFU/g", "setting": "Fusarium solani [8]", "value": 4.6}, {"measurement": "Activity", "setting": "Fusarium solani [9]", "value": "Active"}, {"measurement": "Activity", "setting": "Fusarium solani [10]", "value": "Active"}, {"measurement": "Activity", "setting": "Fusarium solani [11]", "value": "Active"}, {"measurement": "Activity", "setting": "Fusarium solani [12]", "value": "Active"}, {"measurement": "Activity", "setting": "Fusarium solani [13]", "value": "Active"}, {"measurement": "Activity", "setting": "Fusarium solani [14]", "value": "Active"}, {"measurement": "Activity", "setting": "Fusarium solani [15]", "value": "Active"}, {"measurement": "Activity", "setting": "Fusarium solani [16]", "value": "Active"}, {"measurement": "log10CFU/g", "setting": "Fusarium solani [17]", "value": 5.6}, {"measurement": "log10CFU/g", "setting": "Fusarium solani [18]", "value": 5.5}, {"measurement": "log10CFU/g", "setting": "Fusarium solani [19]", "value": 5.5}, {"measurement": "log10CFU/g", "setting": "Fusarium solani [20]", "value": 4.7}, {"measurement": "log10CFU/g", "setting": "Fusarium solani [21]", "value": 2.8}, {"measurement": "log10CFU/g", "setting": "Fusarium solani [22]", "value": 4.4}, {"measurement": "log10CFU/g", "setting": "Fusarium solani [23]", "value": 4.5}, {"measurement": "log10CFU/g", "setting": "Fusarium solani [24]", "value": 2.9}, {"measurement": "MIC", "setting": "Fusarium oxysporum", "value": "> 16", "unit": "µg/mL"}]}
